Measurements from ChEMBL document CHEMBL1134791, “2- and 3-substituted 1,4-naphthoquinone derivatives as subversive substrates of trypanothione reductase and lipoamide dehydrogenase from Trypanosoma cruzi: synthesis and correlation between redox cycling activities and in vitro cytotoxicity” (J Med Chem, 2001).

Experiments:
[1] = substrate: CC1=C(CCC(=O)O)C(=O)c2ccccc2C1=O; assay: (§1) Vmax is the maximum velocity of the pig heart LipDH (lipoamide dehydrogenase) catalyzed NADH oxidation
Outline: (§2)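 Recombinant T. cruzi LipDH (E. coli, purified) or pig heart LipDH, 0.1–2.5 µg/mL. Buffer was 50 mM potassium phosphate, 1 mM EDTA, pH 7.0, with 100 µM NADH and naphthoquinone at 10 µM–1.2 mM; all assays carried equal DMSO. Run at 31 °C, started with enzyme, NADH decrease followed at 340 nm. Km and Vmax from Lineweaver–Burk plots. At least duplicate.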

[2] = substrate: CC1=C(CCCNC(=O)OC(C)(C)C)C(=O)c2c(O)cccc2C1=O; assay: as §1; outline: as §2
[3] = substrate: CC1=C(CCCNC(=O)OC(C)(C)C)C(=O)c2ccccc2C1=O; assay: as §1; outline: as §2
[4] = substrate: CC1=C(CCC(=O)NCCCN2CCN(C)CC2)C(=O)c2c(O)cccc2C1=O; assay: as §1; outline: as §2
[5] = substrate: CC1=CC(=O)c2c(O)cccc2C1=O; assay: as §1; outline: as §2
[6] = substrate: CC1=C(CCC(=O)O)C(=O)c2c(O)cccc2C1=O; assay: as §1; outline: as §2
[7] = substrate: CC1=CC(=O)c2ccccc2C1=O; assay: as §1; outline: as §2
[8] = substrate: CC1=C(CCC(=O)NCCCN2CCN(C)CC2)C(=O)c2ccccc2C1=O; assay: as §1; outline: as §2
[9] = substrate: CC1=CC(=O)c2c(O)cccc2C1=O; assay: (§3) The Michaelis-Menten constant for […] by pig heart LipDH (lipoamide dehydrogenase); outline: as §2
[10] = substrate: CC1=CC(=O)c2ccccc2C1=O; assay: as §3; outline: as §2
[11] = substrate: CC1=C(CCC(=O)NCCCN2CCN(C)CC2)C(=O)c2ccccc2C1=O; assay: as §3; outline: as §2
[12] = substrate: CC1=C(CCC(=O)O)C(=O)c2ccccc2C1=O; assay: The Michaelis-Menten constant for NADH oxidation by pig heart LipDH (lipoamide dehydrogenase)
[13] = substrate: CC1=C(CCCNC(=O)OC(C)(C)C)C(=O)c2c(O)cccc2C1=O; assay: as above
[14] = substrate: CC1=C(CCCNC(=O)OC(C)(C)C)C(=O)c2ccccc2C1=O; assay: as above
[15] = substrate: CC1=C(CCC(=O)NCCCN2CCN(C)CC2)C(=O)c2c(O)cccc2C1=O; assay: as above
[16] = substrate: CC1=C(CCC(=O)O)C(=O)c2c(O)cccc2C1=O; assay: as above

B1: Dihydrolipoyl dehydrogenase, mitochondrial (Sus scrofa), P09623 (protein)
chain: MQSWSRVYCTLAKRGHFNRIAHGLQGVSAVPLRTYADQPIDADVTVIGSGPGGYVAAIKAAQLGFKTVCIEKNETLGGTCLNVGCIPSKALLNNSHYYHMAHGKDFASRGIEMSEVRLNLEKMMEQKSNAVKALTGGIAHLFKQNKVVRVNGYGKITGKNQVTATKADGSTEVINTKNILIATGSEVTPFPGITIDEDTVVSSTGALSLKKVPEKMVVIGAGVIGVELGSVWQRLGADVTAVELLGHVGGIGIDMEVSKNFQRILQKQGFKFKLNTKVIGATKKSDGNIDVSIEAASGGKAEVITCDVLLVCIGRRPFTQNLGLEELGIELDPRGRIPVNTRFQTKIPNIYAIGDVVAGPMLAHKAEDEGIICVEGMAGGAVHIDYNCVPSVIYTHPEVAWVGKSEEQLKEEGIEYKVGKFPFAANSRAKTNADTDGMVKILGQKSTDRVLGAHIIGPGAGEMINEAALALEYGASCEDIARVCHAHPTLSEAFREANLAASFGKAINF
- Vmax [1]: 1.52 µM/min/mg
- Vmax [2]: 1.66 µM/min/mg
- Vmax [3]: 1.03 µM/min/mg
- Vmax [4]: 1.09 µM/min/mg
- Vmax [5]: 25.3 µM/min/mg
- Vmax [6]: 2.2 µM/min/mg
- Vmax [7]: 11.5 µM/min/mg
- Vmax [8]: 3.46 µM/min/mg
- Km [9]: 74 µM
- Km [10]: 72 µM
- Km [11]: 110 µM
- Km [12]: 40 µM
- Km [13]: 40 µM
- Km [14]: 25 µM
- Km [15]: 15 µM
- Km [16]: 75 µM
